Results: ChEMBL document CHEMBL4396973, “Design and development of a series of borocycles as selective, covalent kallikrein 5 inhibitors” (Bioorg Med Chem Lett, 2019)
Where a name gives a salt, the structure may show the parent alone.

What was measured:
Kallikrein-5 [1] = target: T1, Kallikrein-5 (Homo sapiens, UniProt Q9Y337); test: Inhibition of human recombinant 6His-Q-FLAG-tagged KLK5 expressed in baculovirus infected Sf9 insect cells using rhodamine-labelled tripeptide as substrate measured at 30 secs interval for 5 mins by FLINT assay
T1 sequence (Q9Y337 whole entry): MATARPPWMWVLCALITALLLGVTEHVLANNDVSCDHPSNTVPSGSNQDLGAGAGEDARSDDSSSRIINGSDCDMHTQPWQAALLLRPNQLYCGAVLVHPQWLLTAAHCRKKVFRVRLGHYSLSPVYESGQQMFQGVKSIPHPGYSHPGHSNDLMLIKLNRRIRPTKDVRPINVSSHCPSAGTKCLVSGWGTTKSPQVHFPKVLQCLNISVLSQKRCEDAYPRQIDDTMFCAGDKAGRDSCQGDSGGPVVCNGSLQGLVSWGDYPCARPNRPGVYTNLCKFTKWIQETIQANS

Kallikrein-5 [2] = target: T1, Kallikrein-5; test: Inhibition of human recombinant 6His-Q-FLAG-tagged KLK5 expressed in baculovirus infected Sf9 insect cells using (Tos-Gly-Pro-Arg)2[R110].2TFA as substrate measured at 30 secs interval for 5 mins by FLINT assay
In short: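 Standard KLK5 assay format. Its theoretical tight-binding limit corresponds to pIC50 8.4.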

Kallikrein-1 [3] = target: T2, Kallikrein-1 (Homo sapiens, UniProt P06870); test: Inhibition of human recombinant N-terminal His-tagged and enterokinase cleavage site-fused KLK1 (19 to 262 residues) expressed in baculovirus infected Sf9 insect cells using R110 labelled GSK3162232A as substrate measured at 30 secs interval for 5 mins by FLINT assay
Homo sapiens [4] = species on record: Homo sapiens; test: Selectivity ratio of IC50 for human recombinant N-terminal His-tagged and enterokinase cleavage site-fused KLK1 (19 to 262 residues) expressed in baculovirus infected Sf9 insect cells to IC50 for human recombinant 6His-Q-FLAG-tagged KLK5 expressed in baculovirus infected Sf9 insect cells
[5] = Dissociation constant, borocycle pKa of the compound; type: physicochemical
Kallikrein-1 [6] = target: T2, Kallikrein-1; test: Inhibition of human recombinant N-terminal His-tagged and enterokinase cleavage site-fused KLK1 (19 to 262 residues) expressed in baculovirus infected Sf9 insect cells at 10 uM using R110 labelled GSK3162232A as substrate measured at 30 secs interval for 5 mins by FLINT assay relative to control
Kallikrein-7 = Kallikrein-7 (Homo sapiens, UniProt P49862); test: Inhibition of recombinant human C-terminal 10-His-tagged KLK7 (Glu23 to His252 residues) expressed in mouse NS0 cells using 5-FAM-E-A-L-Y-L-V-S-G-C(5-TAMRA) as substrate incubated for 40 mins by FLINT assay
Plasma kallikrein = Plasma kallikrein (Homo sapiens, UniProt P03952); test: Inhibition of human C-terminal 6-His-tagged KLKB1 (G20-A638 residues) expressed in mouse NS0 cells using PFR-AMC as substrate incubated for 40 mins by FLINT assay
Homo sapiens [7] = species on record: Homo sapiens; test: Selectivity ratio of IC50 for human C-terminal 6-His-tagged KLKB1 (G20 to A638 residues) expressed in mouse NS0 cells to IC50 for human recombinant 6His-Q-FLAG-tagged KLK5 expressed in baculovirus infected Sf9 insect cells
Prothrombin = Prothrombin (Homo sapiens, UniProt P00734); test: Inhibition of human recombinant C-terminal 10-His-tagged thrombin (M1 to E622 residues) expressed in mouse NS0 cells using BOC-VPR-AMC as substrate incubated for 40 mins by FLINT assay
Kallikrein-8 = target: T3, Kallikrein-8 (Homo sapiens, UniProt O60259); test: Inhibition of recombinant human C-terminal 10-His-tagged KLK8 (Gln29 to Gly260 residues) expressed in mouse NS0 cells using BOC-VPR-AMC as substrate incubated for 40 mins by FLINT assay
T3 sequence (O60259 whole entry): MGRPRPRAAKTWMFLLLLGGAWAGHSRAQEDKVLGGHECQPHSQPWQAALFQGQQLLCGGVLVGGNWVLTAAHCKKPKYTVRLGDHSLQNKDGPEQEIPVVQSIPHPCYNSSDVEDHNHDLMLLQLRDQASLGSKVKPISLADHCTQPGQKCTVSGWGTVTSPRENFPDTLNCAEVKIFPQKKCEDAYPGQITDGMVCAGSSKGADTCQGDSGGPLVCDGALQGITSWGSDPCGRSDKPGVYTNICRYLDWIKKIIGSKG

Kallikrein-14 = target: T4, Kallikrein-14 (Homo sapiens, UniProt Q9P0G3); test: Inhibition of recombinant human C-terminal 10-His-tagged KLK14 (Q19 to M248 residues) expressed in mouse NS0 cells using BOC-VPR-AMC as substrate incubated for 40 mins by FLINT assay
T4 sequence (Q9P0G3 whole entry): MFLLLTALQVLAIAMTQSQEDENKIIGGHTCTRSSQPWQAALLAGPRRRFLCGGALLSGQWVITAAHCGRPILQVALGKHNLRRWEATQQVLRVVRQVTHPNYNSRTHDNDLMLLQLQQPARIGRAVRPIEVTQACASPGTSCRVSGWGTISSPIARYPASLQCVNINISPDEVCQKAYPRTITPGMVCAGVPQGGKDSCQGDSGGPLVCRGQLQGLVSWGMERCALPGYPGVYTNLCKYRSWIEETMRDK

Kallikrein-5 [8] = target: T1, Kallikrein-5; test: Inhibition of human recombinant 6His-Q-FLAG-tagged KLK5 expressed in baculovirus infected Sf9 insect cells using (Tos-Gly-Pro-Arg)2[R110].2TFA as substrate measured at 30 secs interval for 5 mins using 1 x 10'10M enzyme by FLINT assay
Neutrophil elastase = target: T5, Neutrophil elastase (Homo sapiens, UniProt P08246); test: Inhibition of human neutrophil elastase using MeOSuc-AAPV-AMC as substrate incubated for 40 mins by FLINT assay
T5 sequence (P08246 whole entry): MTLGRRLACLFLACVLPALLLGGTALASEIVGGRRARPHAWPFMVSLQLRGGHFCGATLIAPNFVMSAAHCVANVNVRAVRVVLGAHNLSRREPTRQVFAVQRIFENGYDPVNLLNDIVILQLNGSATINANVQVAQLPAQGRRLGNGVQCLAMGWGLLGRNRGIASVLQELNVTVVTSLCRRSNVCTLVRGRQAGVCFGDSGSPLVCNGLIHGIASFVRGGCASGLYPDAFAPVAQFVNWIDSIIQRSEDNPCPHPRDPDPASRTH

[9] = target: T6, Suppressor of tumorigenicity 14 protein (Homo sapiens, UniProt Q9Y5Y6); test: Inhibition of recombinant human N-terminal Met and 6-His-tagged matriptase (G596 to V855 residues) expressed in Escherichia coli using Boc-QAR-AMC as substrate incubated for 40 mins by FLINT assay
T6 sequence (Q9Y5Y6 whole entry): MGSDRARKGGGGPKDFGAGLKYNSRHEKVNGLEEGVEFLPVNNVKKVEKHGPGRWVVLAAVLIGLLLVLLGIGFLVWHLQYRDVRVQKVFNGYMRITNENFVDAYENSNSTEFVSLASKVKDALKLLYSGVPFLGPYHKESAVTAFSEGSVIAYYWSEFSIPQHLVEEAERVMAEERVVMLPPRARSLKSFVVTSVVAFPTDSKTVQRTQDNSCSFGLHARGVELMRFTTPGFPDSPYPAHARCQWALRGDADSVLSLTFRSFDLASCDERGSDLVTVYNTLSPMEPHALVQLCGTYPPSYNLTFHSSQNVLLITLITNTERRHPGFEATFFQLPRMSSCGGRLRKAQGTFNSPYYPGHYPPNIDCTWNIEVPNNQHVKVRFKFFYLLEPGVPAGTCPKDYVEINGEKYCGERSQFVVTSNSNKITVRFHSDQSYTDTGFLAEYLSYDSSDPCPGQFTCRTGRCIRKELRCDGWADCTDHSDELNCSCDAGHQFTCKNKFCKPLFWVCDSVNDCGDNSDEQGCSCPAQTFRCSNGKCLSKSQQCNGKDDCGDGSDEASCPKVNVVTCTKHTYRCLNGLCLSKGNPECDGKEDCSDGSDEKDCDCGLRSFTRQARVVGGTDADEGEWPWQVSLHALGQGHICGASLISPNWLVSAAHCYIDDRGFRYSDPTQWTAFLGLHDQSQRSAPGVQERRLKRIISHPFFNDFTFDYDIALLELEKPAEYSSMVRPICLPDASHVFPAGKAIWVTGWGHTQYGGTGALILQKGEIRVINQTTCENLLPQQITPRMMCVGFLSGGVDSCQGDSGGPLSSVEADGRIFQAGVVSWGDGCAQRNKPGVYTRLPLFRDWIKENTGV

[10] = target: Urokinase-type plasminogen activator (Homo sapiens, UniProt P00749); test: Inhibition of recombinant human C-terminal 10-His-tagged urokinase (M1 to L431 residues) expressed in mouse NS0 cells using Z-GGR-AMC as substrate incubated for 40 mins by FLINT assay
Coagulation factor X = Coagulation factor X (Homo sapiens, UniProt P00742); test: Inhibition of recombinant human C-terminal 10-His-tagged factor Xa (L24 to K488 residues) expressed in baculovirus infected Sf21 insect cells using Mca-RPKPVE-Nval-WRK(Dnp)-NH2 as substrate incubated for 40 mins by FLINT assay
[11] = target: Kallikrein-5 (Homo sapiens) (UniProt Q9Y337); test: Covalent reversible inhibition of human recombinant 6His-Q-FLAG-tagged KLK5 expressed in baculovirus infected Sf9 insect cells assessed as dissociation rate constant
In short: (§1)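 Jump-dilution experiment used to follow dissociation from KLK5. The apparent off-rate constant (K-off, per min) and dissociation half-life (T1/2) were derived from it.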

[12] = target: Kallikrein-5 (Homo sapiens) (UniProt Q9Y337); test: Covalent reversible inhibition of human recombinant 6His-Q-FLAG-tagged KLK5 expressed in baculovirus infected Sf9 insect cells assessed as dissociation half life; in short: as §1

Row | SMILES | IC50 (Kallikrein-5 [1]) | IC50 (Kallikrein-5 [2]) | IC50 (Kallikrein-1 [3]) | Ratio IC50 (Homo sapiens [4]) | pKa [5] | inhibition (Kallikrein-1 [6]) | IC50 (Kallikrein-7) | IC50 (Plasma kallikrein) | Ratio IC50 (Homo sapiens [7]) | IC50 (Prothrombin) | IC50 (Kallikrein-8) | IC50 (Kallikrein-14) | IC50 (Kallikrein-5 [8]) | IC50 (Neutrophil elastase) | IC50 [9] | IC50 [10] | IC50 (Coagulation factor X) | Kdiss [11] | T1/2 [12]
1 | N=C(N)c1ccccc1 [BENZAMIDINE HYDROCHLORIDE] | 501 µM |  |  |  |  |  |  |  |  |  |  |  |  |  |  |  |  |  | 
2 | N=C(N)c1ccc(CC2OB(O)c3ccccc32)cc1 (racemic) |  | 0.158 µM | 5.01 µM | 30 to 100 |  |  |  |  |  |  |  |  |  |  |  |  |  |  | 
3 | N=C(N)c1ccc(CC2OB(O)c3cc(C(F)(F)F)ccc32)cc1OCc1cccnc1 (racemic) |  | 0.0126 µM | > 10 µM |  | 4.51 | 24% | > 100 µM | 0.2 µM | 10 | 20 µM | 2 µM | 12.6 µM | 0.00251 µM | > 100 µM | 31.6 µM | > 100 µM | 31.6 µM |  | 
4 | N=C(N)c1ccc(CC2OB(O)c3ccccc32)cc1OCc1cccnc1 (racemic) |  | 0.02 µM | 316 µM | > 100 | 4.8 |  | > 100 µM | 0.0794 µM | 10 | 10 µM | 0.2 µM | 2 µM | 0.00631 µM | 12.6 µM | 7.94 µM | 79.4 µM | > 100 µM |  | 
5 | N=C(N)c1ccc(CC2OB(O)c3ccc(F)cc32)cc1OCc1cccnc1 (racemic) |  | 0.0158 µM | > 10 µM |  | 4.66 | 10% | > 100 µM | 0.794 µM | 10 | 15.8 µM | 12.6 µM | 31.6 µM | 0.01 µM | 100 µM | 39.8 µM | > 100 µM | 63.1 µM |  | 
6 | N=C(N)c1ccc([C@@H]2Cc3ccc(C(F)(F)F)cc3B(O)O2)cc1OCc1cccnc1 |  | 0.00501 µM | 2 µM |  |  |  | > 100 µM | 0.398 µM |  | 20 µM | 0.0316 µM | 0.398 µM | < 0.000794 µM | > 100 µM | 2 µM | > 100 µM | 3.98 µM | 0.00214 s⁻¹ | 5 min
7 | COc1ccc2c(c1)C(Cc1ccc(C(=N)N)c(OCc3cccnc3)c1)OB2O (racemic) |  | 0.0398 µM | > 10 µM |  | 4.71 | 13% | > 100 µM | 1.26 µM | 10 | 31.6 µM | 12.6 µM | 39.8 µM | 0.0251 µM | > 100 µM | 25.1 µM | > 100 µM | 79.4 µM |  | 
8 | N=C(N)c1ccc(C2Cc3ccccc3B(O)O2)cc1OCc1cccnc1 (racemic) |  |  | 31.6 µM | > 100 | 4.83 |  | > 100 µM | 0.1 µM | 10 | 2.51 µM | 0.398 µM | 0.794 µM | 0.00398 µM | 5.01 µM | 6.31 µM | 50.1 µM | 7.94 µM |  | 
9 | N=C(N)c1ccc(C2Cc3ccccc3B(O)O2)cc1 (racemic) |  | 0.0794 µM | 10 µM | 30 to 100 |  |  |  |  |  |  |  |  |  |  |  |  |  |  | 
